Assay outcomes: PubChem, several laboratories
Shown are actives, neighbours in structure and some others; about 1% of the full set was active somewhere.
zVAD death inh: inhibitors of zVAD-triggered necroptosis, primary screen, L929 cells; L929 zVAD necroptosis rescue, ATP luminescence, 24 h; with zVAD 60 µM; viability rescue, % at 10 µM; hit rate 0.38% among 220,000; AID 1377, 2008;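 active = activation, scaled between plate controls, above about 75%, limit read from the data; inactive = activation under that limit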;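 also: 0% = zVAD with DMSO and 100% = DMSO alone without zVAD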
Rad51 HR inh: human RAD51 strand exchange inhibitors, primary screen, biochemical, fluorescence; DNA repair protein RAD51 homolog 1 (Homo sapiens), Q06609; AID 1385, 2008; hit rate 0.085% among 200,000; hRad51 DNA strand exchange, fluorescence dequenching; inhibition, % at 10 µM;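 active = inhibition above 40% at the single screening dose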;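 also: 0% = DMSO control wells and 100% = blanks with heterologous ssDNA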
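Test system – preformed human Rad51 ssDNA filaments · Reagent – Donor/quencher-labelled 47-bp dsDNA substrate · Incubation – 37 °C 15-min filament assembly, 30-min compound preincubation, 15-min exchange · Signal – FRET fluorescence dequenching, excitation 485 nm, emission 520 nm · Read-out – percent inhibition from fluorescence, normalised to plate control and blank means · Benchmarks – plate control and blank wells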
HMGR II inh: inhibitors of E. faecalis class II HMGR, primary screen, biochemical, Enterococcus faecalis. purified E. faecalis HMGR, NADPH absorbance 340 nm kinetic. inhibition, % at 10 µM. HMG-CoA reductase (Enterococcus faecalis, mvaE). hit rate 0.41% among 190,000. AID 1066, 2008;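 active = inhibition above a set limit, the median over all tested compounds plus 3 SD, cut at about 9.5% in these data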;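 also: enzyme runs in reverse so mevalonate oxidation gives rising NADPH absorbance; 0% = complete reaction with DMSO and 100% = background rate lacking mevalonate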
PERK inhibitor: block of dimerizer-induced PERK translation repression, primary screen, PERK inhibitor project, CHO PERK-DD cells, SEAP luminescence, HTS; Eukaryotic translation initiation factor 2-alpha kinase 3 (Homo sapiens), Q9NZJ5; CHO PERK-DD fusion, SEAP luminescence translation reporter; inhibition, % at 5.6 µM; hit rate 0.17% among 220,000; AID 1416, 2008;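 active = inhibition above the mean inhibition of all tested compounds plus 3 SD, set separately per screening campaign, cut at about 2.9% in these data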;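 also: PERK kinase domain activated by AP20187 dimerizer at 100 nM; 0% = DMSO with dimerizer and 100% = rapamycin at 8.4 µM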
Target sequence (Q9NZJ5 whole entry, looked up, the tested form may be a part): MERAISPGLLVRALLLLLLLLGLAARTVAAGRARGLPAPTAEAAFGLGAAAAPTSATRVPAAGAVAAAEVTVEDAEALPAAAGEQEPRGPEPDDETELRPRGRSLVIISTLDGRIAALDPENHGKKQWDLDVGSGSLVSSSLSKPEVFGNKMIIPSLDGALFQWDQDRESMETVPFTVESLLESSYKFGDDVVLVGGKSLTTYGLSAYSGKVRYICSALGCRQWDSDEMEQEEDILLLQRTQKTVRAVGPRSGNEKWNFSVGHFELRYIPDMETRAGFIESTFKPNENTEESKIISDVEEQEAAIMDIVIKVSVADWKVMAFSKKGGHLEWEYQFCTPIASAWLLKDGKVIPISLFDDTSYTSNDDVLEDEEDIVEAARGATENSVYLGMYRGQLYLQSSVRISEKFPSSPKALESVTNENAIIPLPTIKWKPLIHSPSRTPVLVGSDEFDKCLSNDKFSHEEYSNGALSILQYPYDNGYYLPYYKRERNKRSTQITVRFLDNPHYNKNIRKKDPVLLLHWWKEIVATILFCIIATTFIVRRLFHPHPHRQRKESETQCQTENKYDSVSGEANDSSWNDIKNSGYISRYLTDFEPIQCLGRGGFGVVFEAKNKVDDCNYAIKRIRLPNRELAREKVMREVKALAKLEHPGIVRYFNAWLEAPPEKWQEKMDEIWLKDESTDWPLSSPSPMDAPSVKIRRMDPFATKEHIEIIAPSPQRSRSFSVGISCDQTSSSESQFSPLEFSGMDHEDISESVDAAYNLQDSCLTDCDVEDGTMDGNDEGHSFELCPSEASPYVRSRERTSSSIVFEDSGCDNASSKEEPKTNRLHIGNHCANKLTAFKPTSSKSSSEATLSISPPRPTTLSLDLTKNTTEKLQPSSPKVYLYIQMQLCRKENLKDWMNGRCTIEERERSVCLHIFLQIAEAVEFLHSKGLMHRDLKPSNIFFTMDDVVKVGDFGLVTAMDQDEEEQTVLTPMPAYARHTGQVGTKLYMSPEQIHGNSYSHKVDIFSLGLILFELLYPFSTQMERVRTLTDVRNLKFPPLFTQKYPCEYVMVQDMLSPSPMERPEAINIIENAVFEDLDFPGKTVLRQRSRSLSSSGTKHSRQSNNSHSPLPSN
TNF death inh: inhibitors of TNF-alpha triggered necroptosis, primary screen, cell-based, Jurkat FADD-/-, single concentration | hit rate 0.068% among 220,000 | activation (protection from cell death), % at 10 µM | Jurkat FADD-/- TNF necroptosis rescue, ATP luminescence, 24 h; 0 = TNF only, 100 = no-TNF cells;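 active = activation, meaning protection from cell death, of at least 50% relative to plate controls; inactive = activation below 50%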;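 also: necroptosis triggered by 40 ng/mL TNF-alpha added together with compound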
* = called active by the depositor; . = not tested or not shown.

SMILES	zVAD death inh	Rad51 HR inh	HMGR II inh	PERK inhibitor	TNF death inh
O=S1(=O)CC=C(CSC(=S)NC2CCS(=O)(=O)C2)C1 (centres undefined)	-2.5	.	14.9*	1.6	-6.4
Cc1ccccc1NC(=S)N(CCN1CCCCCC1)Cc1cccs1	0.1	10.1	10.4*	0.3	0.7
O=C(c1ccc(F)cc1)N1CCCC(c2ccccc2)C1 (centres undefined)	0.3	3.0	13.1*	-0.4	1.0
CCNC(=O)CC1C(=O)N(c2ccc(F)cc2)C(=O)N1CCc1ccc(OC)cc1 (centres undefined)	-0.3	-3.9	-1.7	0.4	-0.7
O=C(C1CCC(Cn2c(=S)[nH]c3ccccc3c2=O)CC1)N1CCN(c2ccccc2)CC1 (centres undefined)	-0.4	-4.6	.	-1.9	-3.0
Cn1c(=O)cc(OCCCC(=O)Nc2ccccn2)c2ccccc21	89.0*	-6.8	4.7	-0.5	5.7
COc1cccc(/C=C/C(=O)OCC(=O)Nc2ccc(N3CCOCC3)cc2)c1OC	0.8	0.7	-0.3	0.9	0.4
Cc1ccc(C2=Nc3ccccc3SC(c3cccc([N+](=O)[O-])c3)C2)cc1 (centres undefined)	0.7	17.8	.	1.1	-8.3
Cc1ccccc1OCC(O)CN(Cc1ccccc1O)C1CCCCC1 (centres undefined)	0.9	1.4	-8.7	-0.1	1.2
O=C1CNC(=S)N1CCc1ccccc1Cl	0.0	-9.7	.	0.2	1.2
Cc1ccccc1/C=N/Nc1nc2ccccc2[nH]1	38.1	1.5	-3.2	-0.8	8.2
COc1ccc(OC)c(Nc2nc(NCCCN(C)C)nc(N)c2[N+](=O)[O-])c1	12.6	40.8*	.	-1.2	-31.7
O=c1oc2ccccc2nc1/C=C(\O)c1ccccc1	67.8	-45.7	.	1.2	23.4
Cc1c(Br)cccc1NC(=O)c1sccc1-n1cccc1	0.6	.	-4.8	0.3	0.8
CCCC(=O)Nc1nc2ccc(OC)cc2s1	72.0	4.3	0.1	-0.5	4.7
COc1ccccc1Sc1ccccc1/C=N/NC(N)=O	1.5	2.7	15.4*	0.6	-1.4
CC(C)Nc1ccc(Nc2ccnc3cc4ccccc4cc23)cc1	-3.3	46.2*	.	-1.1	-30.0
COc1ccc(/C=C/C(=O)c2ccc[nH]2)c(OC)c1OC	51.8	3.3	-2.0	-1.0	13.7
CCOC(=O)c1cc(-c2ccc(OC)cc2)n(CCC(=O)NC2CCN(Cc3ccccc3)CC2)c1C	-0.8	5.3	10.3*	-0.4	-0.9
CCc1cccc2c(C#N)cn(CC(=O)NCc3ccco3)c12	-0.8	-6.8	3.4	0.5	-2.0
O=C1CC(Sc2ncccn2)C(=O)N1c1ccccc1 (centres undefined)	0.8	-7.4	-3.0	0.5	1.5
CC(=O)Nc1ccc(NC(=O)/C=C/c2cccc(C(F)(F)F)c2)cc1	-0.6	-0.9	-3.4	1.0	-0.2
Cc1cc(NC(=O)c2noc3c2CCCC3)nn1Cc1ccc(Cl)cc1	81.6*	-1.3	4.0	0.1	-1.0
O=S1(=O)N=C(Oc2ccccc2)c2ccccc21	-0.3	-1.4	1.0	2.9*	-1.3
CC1CN(C(=O)c2cccc(S(=O)(=O)Nc3ccc(Cl)cc3)c2)CC(C)O1 (centres undefined)	3.6	-2.2	24.2*	0.1	0.4
SMILES	zVAD death inh	Rad51 HR inh	HMGR II inh	PERK inhibitor	TNF death inh
COC1(OC)N=C(NC(=O)Nc2ccccc2)C2(C#N)C(c3ccccc3)C12C#N (centres undefined)	0.2	8.3	13.5*	1.3	-2.3
Cc1[nH]nc2c1C1(CCC3(CC1)OCCO3)C(C#N)=C(N)O2	0.4	-6.4	10.3*	0.1	-1.2
O=C(Nc1ccc2c(c1)C(=O)N(CC1CCCO1)C2=O)c1ccccc1Br (centres undefined)	0.3	3.9	12.0*	0.8	0.5
CS(=O)(=O)N(CC(N)=O)c1cccc(Br)c1	0.1	2.0	17.2*	0.3	2.4
CC1CN(c2ccc(NS(=O)(=O)c3ccccc3)cc2C(=O)O)CC(C)O1 (centres undefined)	0.4	-0.2	.	0.3	0.5
COc1cc(/C=N/NC2=NCCCCC2)ccc1O	0.2	.	.	1.6	0.8
NS(=O)(=O)c1cccc(NS(=O)(=O)c2cccc(C(F)(F)F)c2)c1	0.4	-6.9	.	0.9	5.2
CC(C)(C)c1cc(CSC(=S)NC2CCS(=O)(=O)C2)c(Br)c(C(C)(C)C)c1 (centres undefined)	-1.6	2.3	-3.7	2.0	-12.6
COc1ccc(N2CCN(C(=O)C3CCC(Cn4c(=S)[nH]c5ccccc5c4=O)CC3)CC2)cc1 (centres undefined)	-0.2	0.1	21.6*	-2.1	-0.8
COc1ccccc1/C=C/C(=O)OCC(=O)Nc1ccccc1Sc1ccccc1	0.9	.	11.2*	-1.0	4.4
O=C(OCCCN1CCOCC1)c1ccc(O)c(O)c1	2.1	.	.	3.4*	2.7
O=C(Nc1cccc2ccccc12)N1CCN(c2ccccc2)CC1	0.2	13.9	-4.4	0.2	0.2
CC(NCc1ccc(S(N)(=O)=O)cc1)C(=O)N1c2ccccc2CC1C (centres undefined)	-0.1	-90.9	.	0.8	0.1
CC(=O)N1CCC2(CC1)C(C#N)=C(N)Oc1n[nH]c(C(F)(F)F)c12	0.6	-8.0	0.1	1.7	-1.6
O=C1OC(c2cccs2)=N/C1=C/c1ccc(-c2cccc(C(=O)O)c2)o1	2.4	-15.3	16.1*	1.0	-2.0
COC(=O)C(Cc1ccccc1)NC(=O)c1cccc(S(=O)(=O)N(C)C)c1 (centres undefined)	4.8	3.2	-5.2	1.1	0.2
CCOc1ccc(CNC(=O)CCSCc2ccccc2F)cc1OC	0.9	4.7	-0.8	0.6	0.1
CC(C)(c1ccccc1)c1ccc(OCC(O)CNC2CCN(Cc3ccccc3)CC2)cc1 (centres undefined)	-3.7	3.8	1.3	-0.4	-16.3
CC(=O)N(c1cccc(C(F)(F)F)c1)c1nc(/C=C/C(=O)O)cs1	0.5	40.3*	.	1.0	2.8
Cc1ccsc1C(=O)C1CCCN(Cc2cc(F)ccc2-n2cccn2)C1 (centres undefined)	-0.3	-4.8	18.0*	0.4	-0.2
COc1ccc(/C=N/n2cnnc2)cc1Br	0.3	.	.	0.8	2.8
COC(=O)CSc1ncc(C#N)c(N)n1	1.8	-3.7	63.1*	0.8	1.5
S=C(Nc1ccccc1)N1N=CCC1c1ccccc1 (centres undefined)	3.0	-12.0	0.2	0.5	90.7*
Cc1nn(-c2ccccc2)c(Cl)c1/C=N/NC(=O)c1ccc(NS(=O)(=O)c2cccs2)cc1	9.8	-5.4	9.6*	0.3	1.7
CCOC(=O)C1=C(CSc2nc(CC)c(C)cc2C#N)OC(N)=C(C#N)C1c1ccc(OC)cc1 (centres undefined)	-0.8	-19.5	-6.2	-1.4	-2.3
CCCCc1ccc(-n2c(Cc3cccs3)n[nH]c2=S)cc1	0.9	12.0	-6.8	-0.1	-2.3
c1ccc(CSc2nnc(-c3ccco3)o2)cc1	-0.7	-3.3	.	-0.4	52.1*
